What was measured:
[1] = test system: Rattus norvegicus; experiment: Percentage fall in systolic blood pressure after 3 hr at 6.25 mg/kg given perorally; assay type: functional, Artery; settings: route oral
Method in brief: (§1)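 Male Okamoto-Aoki spontaneously hypertensive rats, trained, in groups of four matched for mean systolic pressure; five treated groups and one vehicle control run concurrently. Oral dosing in water (solution or suspension, 0.1 mL/10 g) on two consecutive mornings. On day 2, rats were restrained at 30.0 ± 1.0 °C and tail-cuff systolic pressure recorded at 1–4 h; percent fall versus control, 1-tail t test, p ≤ 0.05.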

[2] = test system: Rattus norvegicus; experiment: Percentage fall in systolic blood pressure after 3 hr at 25 mg/kg given perorally; assay type: functional, Artery; settings: route oral; method in brief: as §1
[3] = test system: Rattus norvegicus; experiment: Percentage fall in systolic blood pressure after 2 hr at 25 mg/kg given perorally; assay type: functional, Artery; settings: route oral; method in brief: as §1
[4] = test system: Rattus norvegicus; experiment: Percentage fall in systolic blood pressure after 1 hr at 25 mg/kg given perorally; assay type: functional, Artery; settings: route oral; method in brief: as §1
[5] = test system: Rattus norvegicus; experiment: Percentage fall in systolic blood pressure after 1 hr at 6.25 mg/kg given perorally; assay type: functional, Artery; settings: route oral
Method in brief: (§2)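 Male Okamoto-Aoki SHR, four per group, with a concurrent vehicle control group. Oral dosing in water (0.1 mL/10 g) on two consecutive mornings. After the day-2 dose, rats were restrained in a 30 °C chamber. Tail-cuff systolic pressure was taken at 1-4 h from four traces per rat. Result is % decrease versus control mean, by 1-tailed t test, p ≤ 0.05.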

[6] = test system: Rattus norvegicus; experiment: Percentage fall in systolic blood pressure after 4 hr at 6.25 mg/kg given perorally; assay type: functional, organism-based; design: dose 6.25 mg/kg; settings: Artery; method in brief: as §1
[7] = test system: Rattus norvegicus; experiment: Percentage fall in systolic blood pressure after 2 hr at 6.25 mg/kg given perorally; assay type: functional, Artery; settings: route oral; method in brief: as §1
[8] = test system: Rattus norvegicus; experiment: Percentage fall in systolic blood pressure after 4 hr at 25 mg/kg given perorally; assay type: functional, Artery; settings: route oral; method in brief: as §1
[9] = test system: Rattus norvegicus; experiment: Percentage fall in systolic blood pressure after 3 hours at 25 mg/kg given perorally; assay type: functional, Artery; settings: route oral; method in brief: as §1
[10] = test system: Rattus norvegicus; experiment: Percentage fall in systolic blood pressure after 2 hours at 25 mg/kg given perorally; assay type: functional, organism-based; design: dose 25 mg/kg; settings: Artery; method in brief: as §1
[11] = test system: Rattus norvegicus; experiment: Percentage fall in systolic blood pressure after 4 hours at 25 mg/kg given perorally; assay type: functional, Artery; settings: route oral; method in brief: as §1
[12] = test system: Rattus norvegicus; experiment: Percentage fall in systolic blood pressure after 3 hours at 12.5 mg/kg given perorally; assay type: functional, Artery; settings: route oral; method in brief: as §2
[13] = test system: Rattus norvegicus; experiment: Percentage fall in systolic blood pressure after 2 hours at 12.5 mg/kg given perorally; assay type: functional, Artery; settings: route oral; method in brief: as §2
[14] = test system: Rattus norvegicus; experiment: Percentage fall in systolic blood pressure after 4 hours at 12.5 mg/kg given perorally; assay type: functional, Artery; settings: route oral; method in brief: as §2
[15] = test system: Rattus norvegicus; experiment: Percentage fall in systolic blood pressure after 1 hours at 3.1 mg/kg given perorally; assay type: functional, Artery; settings: route oral; method in brief: as §1
[16] = test system: Rattus norvegicus; experiment: Percentage fall in systolic blood pressure after 3 hours at 3.1 mg/kg given perorally; assay type: functional, organism-based; design: dose 3.1 mg/kg; settings: Artery; method in brief: as §1
[17] = test system: Rattus norvegicus; experiment: Percentage fall in systolic blood pressure after 4 hours at 3.1 mg/kg given perorally; assay type: functional, organism-based; design: dose 3.1 mg/kg; settings: Artery; method in brief: as §1
[18] = test system: Rattus norvegicus; experiment: Percentage fall in systolic blood pressure after 2 hours at 3.1 mg/kg given perorally; assay type: functional, Artery; settings: route oral; method in brief: as §1
[19] = test system: Rattus norvegicus; experiment: Percentage fall in systolic blood pressure after 1 hours at 12.5 mg/kg given perorally; assay type: functional, Artery; settings: route oral; method in brief: as §1
[20] = test system: Rattus norvegicus; experiment: Percentage fall in systolic blood pressure after 2 hours at 50 mg/kg given perorally; assay type: functional, organism-based; design: dose 50 mg/kg; settings: Artery; method in brief: as §1
[21] = test system: Rattus norvegicus; experiment: Percentage fall in systolic blood pressure after 4 hours at 50 mg/kg given perorally; assay type: functional, organism-based; design: dose 50 mg/kg; settings: Artery; method in brief: as §1
[22] = test system: Rattus norvegicus; experiment: Percentage fall in systolic blood pressure after 1 hr at 50 mg/kg given perorally; assay type: functional, organism-based; design: dose 50 mg/kg; settings: Artery; method in brief: as §1
[23] = test system: Rattus norvegicus; experiment: Percentage fall in systolic blood pressure after 3 hours at 50 mg/kg given perorally; assay type: functional, organism-based; design: dose 50 mg/kg; settings: Artery; method in brief: as §1

What does the source list for O=C1COC2(CCN(CC3COc4ccccc4O3)CC2)CN1 (centres undefined)?
Decrease in SBP [1]: 21%; Decrease in SBP [2]: 40%; Decrease in SBP [3]: 49%; Decrease in SBP [4]: 53%; Decrease in SBP [5]: 38%; Decrease in SBP [6]: Not significant; Decrease in SBP [7]: 36%; Decrease in SBP [8]: 38%

For O=C1COC2(CCN(CCc3ccc(O)cc3)CC2)CN1, which “Decrease in SBP” value [9] is on record?
Its value is 11%.

And the “Decrease in SBP” value [10]?
The value was “Not significant”.

And the “Decrease in SBP” value [11]?
The value was 21%.

And the “Decrease in SBP” value [4]?
The value was 13%.

With CN1CC2(CCN(CCCC(=O)c3ccc(F)cc3)CC2)OCC1=O as the compound, how does the “Decrease in SBP” value [12] read?
The value was 25%.

And the “Decrease in SBP” value [13]?
The value was 37%.

What about the “Decrease in SBP” value [14] of the same compound?
The value was 19%.

What about the “Decrease in SBP” value [15] of the same compound?
Its value is 26%.

And the “Decrease in SBP” value [16]?
Its value is “Not significant”.

And the “Decrease in SBP” value [17]?
Its value is “Not significant”.

What about the “Decrease in SBP” value [18] of the same compound?
The value was 27%.

And the “Decrease in SBP” value [19]?
Its value is 46%.

O=C1COC2(CCN(CC(O)C3COc4ccccc4O3)CC2)C(c2ccccc2)N1 (centres undefined) was tested. Which “Decrease in SBP” value [20] did it give?
The value was “Not significant”.

And the “Decrease in SBP” value [21]?
Its value is “Not significant”.

And the “Decrease in SBP” value [22]?
Its value is “Not significant”.

And the “Decrease in SBP” value [23]?
Its value is “Not significant”.

Source: ChEMBL document CHEMBL1122233, “Antihypertensive 9-substituted 1-oxa-4,9-diazaspiro[5.5]undecan-3-ones” (J Med Chem, 1983)
